According to PMC8757366 (ACS Omega, 2021):
Square brackets hold non-standard residues; d marks the D form. Peptide text beside a SMILES is read from it. * marks the point of attachment. Phe(3,4-(OMe)2) = COc1ccc(C[C@H](N)C(=O)O)cc1OC; Phe(F5) = N[C@@H](Cc1c(F)c(F)c(F)c(F)c1F)C(=O)O; Lys(Et,iPr) = CCN(CCCC[C@H](N)C(=O)O)C(C)C; Cha = N[C@@H](CC1CCCCC1)C(=O)O; Nicotinoyl = O=C(c1cccnc1)*; X1 = Nc1cc(C(=O)*)ccc1Br

Legend:
[1] = molecular target: CBX5 chromodomain (Homo sapiens, UniProt P45973); assay: TR-FRET competition assay, CBX5; format: binding; settings: for affinity improvement toward CBX5 over UNC5191 by TR-FRET: compared to UNC5191; for selectivity for CBX5 over CBX7: from TR-FRET IC50 values
Outline: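 Competition of biotinylated peptide tracer P42 from His-tagged chromodomain: CBX5 30 nM with 30 nM tracer, MPP8 25 nM with 50 nM tracer. Detection with 10 nM ULight-anti-6xHis and 2 nM Eu-streptavidin in 20 mM Tris pH 7.5, 150 mM NaCl, 0.05% Tween 20, 2 mM DTT. 1 h equilibration in dark; 665/615 nm ratio. 0–100% scale against DMSO and 100 μM UNC5241. Four-parameter IC50 fit; mean ± SD of three replicates.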

[2] = molecular target: CBX5 (HP1α) chromodomain (Homo sapiens, UniProt P45973); assay: Isothermal titration calorimetry; format: binding; settings: for Kd: CBX5 ITC Kd, 25 °C
Outline: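 Run at 25 °C in 25 mM Tris–HCl pH 7.5, 150 mM NaCl, 2 mM β-mercaptoethanol. His-tagged chromodomain expressed in E. coli and purified by Ni affinity and size exclusion; concentration by Edelhoch method. Typically 50 μM protein with 0.5 mM compound or 100 μM with 1.0 mM, always 10:1. One 0.2 μL injection, then 26 × 1.5 μL at 180 s spacing; first point deleted; one-site fit. Mean ± SD of at least two replicates.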

Sequence of CBX5 chromodomain (P45973 18-75): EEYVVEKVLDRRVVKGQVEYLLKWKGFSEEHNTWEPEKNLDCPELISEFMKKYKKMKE
Sequence of CBX5 (HP1α) chromodomain (P45973 18-75): as above

Row | SMILES | affinity improvement toward CBX5 over UNC5191 by TR-FRET [1] | selectivity for CBX5 over CBX7 [1] | Kd ([2]; one site binding model) | also measured
1 | CCN(CCCC[C@H](NC(=O)[C@H](CC(C)C)NC(=O)[C@H](C)NC(=O)[C@H](Cc1c(F)c(F)c(F)c(F)c1F)NC(=O)c1cccnc1)C(=O)N[C@@H](CO)C(N)=O)C(C)C [UNC4869, N-((8S,11S,14S,17S)-8-(((S)-1-Amino-3-hydroxy-1-oxopropan-2-yl)carbamoyl)-3-ethyl-11-isobutyl-2,14-dimethyl-10,13,16-trioxo-18-(perfluorophenyl)-3,9,12,15-tetraazaoctadecan-17-yl)nicotinamide] (Nicotinoyl-[Phe(F5)]AL[Lys(Et,iPr)]S-NH2) | about 3 fold | 26 fold | – | –
2 | CCN(CCCC[C@H](NC(=O)[C@H](CC(C)C)NC(=O)[C@H](C)NC(=O)[C@H](Cc1ccccc1)NC(=O)c1cccnc1)C(=O)N[C@@H](CO)C(N)=O)C(C)C [UNC5191, N-((8S,11S,14S,17S)-8-(((S)-1-Amino-3-hydroxy-1-oxopropan-2-yl)carbamoyl)-3-ethyl-11-isobutyl-2,14-dimethyl-10,13,16-trioxo-18-phenyl-3,9,12,15-tetraazaoctadecan-17-yl)nicotinamide] (Nicotinoyl-FAL[Lys(Et,iPr)]S-NH2) | – | – | 6930 ± 820 nM | –
3 | CCN(CCCC[C@H](NC(=O)[C@H](CC(C)C)NC(=O)[C@H](C)NC(=O)[C@H](CC1CCCCC1)NC(=O)c1cccnc1)C(=O)N[C@@H](CO)C(N)=O)C(C)C [UNC6383, N-((8S,11S,14S,17S)-8-(((S)-1-Amino-3-hydroxy-1-oxopropan-2-yl)carbamoyl)-18-cyclohexyl-3-ethyl-11-isobutyl-2,14-dimethyl-10,13,16-trioxo-3,9,12,15-tetraazaoctadecan-17-yl)nicotinamide] (Nicotinoyl-[Cha]AL[Lys(Et,iPr)]S-NH2) | – | 11 fold | – | –
4 | CCN(CCCC[C@H](NC(=O)[C@H](Cc1ccccc1)NC(=O)[C@H](C)NC(=O)[C@H](Cc1ccccc1)NC(=O)c1cccnc1)C(=O)N[C@@H](CO)C(N)=O)C(C)C [UNC6384, N-((8S,11S,14S,17S)-8-(((S)-1-Amino-3-hydroxy-1-oxopropan-2-yl)carbamoyl)-11-benzyl-3-ethyl-2,14-dimethyl-10,13,16-trioxo-18-phenyl-3,9,12,15-tetraazaoctadecan-17-yl)nicotinamide] (Nicotinoyl-FAF[Lys(Et,iPr)]S-NH2) | – | – | 3380 nM | –
5 | CCN(CCCC[C@H](NC(=O)[C@H](Cc1ccc(OC)c(OC)c1)NC(=O)[C@H](C)NC(=O)[C@H](Cc1ccccc1)NC(=O)c1cccnc1)C(=O)N[C@@H](CO)C(N)=O)C(C)C [UNC6392, N-((8S,11S,14S,17S)-8-(((S)-1-Amino-3-hydroxy-1-oxopropan-2-yl)carbamoyl)-11-(3,4-dimethoxybenzyl)-3-ethyl-2,14-dimethyl-10,13,16-trioxo-18-phenyl-3,9,12,15-tetraazaoctadecan-17-yl)nicotinamide] (Nicotinoyl-FA[Phe(3,4-(OMe)2)][Lys(Et,iPr)]S-NH2) | – | – | 1270 nM | potency for CBX5 relative to UNC6384 by ITC ([2]; ITC Kd compared to UNC6384): 2 fold
6 | CCN(CCCC[C@H](NC(=O)[C@H](Cc1ccc(OC)c(OC)c1)NC(=O)[C@H](C)NC(=O)[C@H](CC1CCCCC1)NC(=O)c1ccc(Br)c(N)c1)C(=O)N[C@@H](CO)C(N)=O)C(C)C [UNC7047, 3-Amino-N-((8S,11S,14S,17S)-8-(((S)-1-amino-3-hydroxy-1-oxopropan-2-yl)carbamoyl)-18-cyclohexyl-11-(3,4-dimethoxybenzyl)-3-ethyl-2,14-dimethyl-10,13,16-trioxo-3,9,12,15-tetraazaoctadecan-17-yl)-4-bromobenzamide] (X1-[Cha]A[Phe(3,4-(OMe)2)][Lys(Et,iPr)]S-NH2) | 80 fold | – | – | Kd ([2]; mean ± SD of three replicates): 237 ± 68 nM; potency for CBX5 relative to UNC5191 by ITC ([2]; ITC Kd compared to UNC5191): 30 fold; IC50 [1]: 79 ± 40 nM
